High-throughput results (PubChem)
A selection: hits, their analogues and other compounds. The true share with any hit is near 5.8%.
T cruzi growth-1: blocks T. cruzi growth in NIH3T3 culture; T. cruzi beta-gal in NIH3T3, GalScreen luminescence, 90 h; inhibition, % at 8.34 µM; 77,000 tested, 5.9% active; AID 624255;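 active = mean inhibition above about 93%, with at least 55% of replicates each passing it, limit read from the data, passing the limit was not always enough; inconclusive = only one of those two conditions holds; inactive = neither condition holds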
IDH1 mut inh: inhibitors of human IDH1 R132H; O75874; IDH1 R132H reductase, diaphorase/resazurin fluorescence, 60 min; inhibition, % at 10 µM; 70,000 tested, 0.18% active; in the data active = inhibition above about 34%; inconclusive = no clear call, values can overlap the other calls; inactive = below about 11%;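 also: 0% = DMSO and 100% = no enzyme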
Target sequence (O75874 whole entry R132H): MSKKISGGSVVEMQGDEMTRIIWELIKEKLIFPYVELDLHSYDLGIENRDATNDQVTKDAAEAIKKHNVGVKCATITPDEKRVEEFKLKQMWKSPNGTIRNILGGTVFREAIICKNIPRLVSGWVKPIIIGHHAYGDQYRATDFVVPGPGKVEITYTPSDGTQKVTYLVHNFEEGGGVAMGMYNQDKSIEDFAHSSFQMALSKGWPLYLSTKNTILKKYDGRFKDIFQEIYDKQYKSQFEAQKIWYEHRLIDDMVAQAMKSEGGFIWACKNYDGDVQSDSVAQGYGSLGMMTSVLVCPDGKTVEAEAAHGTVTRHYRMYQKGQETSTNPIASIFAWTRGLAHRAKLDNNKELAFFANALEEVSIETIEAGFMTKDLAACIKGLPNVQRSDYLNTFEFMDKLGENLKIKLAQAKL
Pf Dd2 growth: P. falciparum Dd2 growth inhibition. SYBR Green, 72 h; active compounds read low. activity change, % at 10 µM. 94,000 tested, 2.3% active. AID 1159554; in the data active = activity change below about -80%; inconclusive = no clear call, values can overlap the other calls
GASC1 inh: inhibitors of human demethylase GASC-1 KDM4C | Q9H3R0 | GST-KDM4C 2-372, H3K9me3 peptide, LANCE TR-FRET | inhibition, % at 12.5 µM | 96,000 tested, 0.15% active;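 active = mean replicate inhibition above about 25%, with at least 55% of replicates also reaching it, limit read from the data, passing the limit was not always enough; inconclusive = only one of those two conditions met; inactive = neither condition met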
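material = GST-tagged GASC-1 (JMJD2C) catalytic fragment, aa 2-372 | amount = enzyme final amount 10 nM | medium = HEPES buffer, pH 7.5, plus ascorbate | also added = H3K9me3 peptide substrate, Fe(II), 2-oxoglutarate | dosing = single dose | times = 30 min demethylation and 1 h detection at room temperature | detection = LANCE TR-FRET | read-out basis = Fall in 671/618 emission ratio as inhibition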
T cruzi growth-2: Trypanosoma cruzi proliferation inhibition | 5,600 tested, 72% active | T. cruzi beta-gal in NIH3T3, GalScreen luminescence, 90 h | shares compounds with T cruzi growth-1 | inhibition, % at 8.35 µM;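 active = mean replicate inhibition above about 95% and at least 55% of replicates individually reaching it, limit read from the data; inconclusive = only one of the two criteria is met; inactive = neither criterion is met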
T cruzi growth-3: Trypanosoma cruzi proliferation inhibition; inhibition, % at 2.09 µM; shares compounds with T cruzi growth-1; 5,600 tested, 21% active; T. cruzi beta-gal in NIH3T3, GalScreen luminescence, 90 h;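 active = mean inhibition above about 95%, with at least 55% of replicates also reaching it, limit read from the data; inconclusive = meets just one of the two conditions; inactive = meets neither condition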;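 also: plate controls were neutral control median for no effect and positive control median for full effect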
3T3 cytotox: cytotoxicity in mouse NIH/3T3 fibroblasts; shares compounds with T cruzi growth-1; AID 651742; NIH/3T3 viability, CellTiter-Glo ATP luminescence, 90 h; cytotoxicity (signal decrease), % at 8.35 µM; 5,600 tested, 14% active;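 active = mean signal decrease across replicates above about 35% based on untreated-well scatter, with enough replicates individually passing, limit read from the data; inconclusive = no rule stated though some were filed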;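 also: 0% = median of neutral control wells and 100% = median of positive control wells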
NIH3T3 tox 2: kills mouse NIH/3T3 fibroblasts; shares compounds with T cruzi growth-1; NIH/3T3 viability, CellTiter-Glo ATP luminescence, 90 h; inhibition, % at 24.9 µM; 5,600 tested, 56% active; AID 651744;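 active = mean loss of cell viability signal at or above a set limit, and enough replicates individually reaching it; inconclusive = meets only the mean limit or only the replicate share; inactive = meets neither condition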;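 also: 0% = median of neutral control wells and 100% = median of positive control wells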
* = called active by the depositor.

What do the screens show for `C[C@H](CO)N1C[C@H](C)[C@H](CN(C)S(=O)(=O)c2ccccc2C#N)OCc2ccccc2-c2c(n(C)c3ccccc23)C1=O`?
T cruzi growth-1: 108*; Pf Dd2 growth: -43; GASC1 inh: 0; T cruzi growth-2: inconclusive; T cruzi growth-3: 59; 3T3 cytotox: 16; NIH3T3 tox 2: 46*

What do the screens show for `C[C@@H]1CN([C@H](C)CO)C(=O)Cc2cc(NC(=O)Cc3cn(C)c4ccccc34)ccc2O[C@H]1CN(C)Cc1ccc(Cl)c(Cl)c1`?
T cruzi growth-1: inconclusive; IDH1 mut inh: 0; Pf Dd2 growth: -55; GASC1 inh: -2; T cruzi growth-2: 98*; T cruzi growth-3: 86; 3T3 cytotox: 18; NIH3T3 tox 2: 43*

What do the screens show for `C[C@@H]1CN([C@@H](C)CO)C(=O)c2cc(/C=C/c3ccccc3)cnc2O[C@H]1CN(C)C(=O)Cc1ccccn1`?
T cruzi growth-1: 101*; IDH1 mut inh: 0; Pf Dd2 growth: -21; GASC1 inh: -3; T cruzi growth-2: 103*; T cruzi growth-3: 99*; 3T3 cytotox: 14; NIH3T3 tox 2: 46*

How did CN(C)CC#Cc1ccc([C@@H]2[C@H](CO)N3CCCCN(C(=O)Nc4ccccc4F)C[C@@H]23)cc1 do in these assays?
T cruzi growth-1: 102*; Pf Dd2 growth: -40; GASC1 inh: 4; T cruzi growth-2: inconclusive; T cruzi growth-3: 93; 3T3 cytotox: -8; NIH3T3 tox 2: 39*

How did O=C(c1cccc(F)c1)N1CCCCN2[C@@H](CO)[C@@H](c3ccc(-c4ccccc4)cc3)[C@@H]2C1 do in these assays?
T cruzi growth-1: 33; Pf Dd2 growth: -58; GASC1 inh: 0

Results for CNC[C@@H]1Oc2cc(C#Cc3cccc(OC)c3)ccc2S(=O)(=O)N([C@H](C)CO)C[C@H]1C ?
T cruzi growth-1: 106*; IDH1 mut inh: -2; Pf Dd2 growth: -69; GASC1 inh: 0; T cruzi growth-2: 109*; T cruzi growth-3: 84; 3T3 cytotox: 17; NIH3T3 tox 2: 103*

How did C[C@@H]1O[C@@H](O[C@@H]2[C@@H](O)[C@H](OCCc3ccc(O)c(O)c3)O[C@H](CO[C@@H]3OC[C@](O)(CO)[C@H]3O)[C@H]2OC(=O)/C=C/c2ccc(O)c(O)c2)[C@H](O[C@@H]2OC[C@H](O)[C@H](O)[C@H]2O)[C@H](O)[C@H]1O do in these assays?
IDH1 mut inh: 1

What do the screens show for `CCc1cccc(OCC(=O)Nc2ccc(OC)cc2[N+](=O)[O-])c1`?
IDH1 mut inh: 1

What do the screens show for `C[C@H](CO)N1C[C@H](C)[C@H](CN(C)S(=O)(=O)c2ccc(C#N)cc2)Oc2ncc(-c3cc4ccccc4o3)cc2C1=O`?
T cruzi growth-1: 60; IDH1 mut inh: 0; Pf Dd2 growth: -18; GASC1 inh: -2

How did Cc1ccc2nc(-c3ccccn3)cc(C(=O)Nc3sc4c(c3C(N)=O)CCc3ccccc3-4)c2c1 do in these assays?
IDH1 mut inh: 0

Results for C[C@H](CO)N1C[C@H](C)[C@H](CN(C)Cc2ccc(Oc3ccccc3)cc2)Oc2ccc(N(C)C)cc2C1=O ?
T cruzi growth-1: 98*; IDH1 mut inh: 1; Pf Dd2 growth: -11; GASC1 inh: -1; T cruzi growth-2: inconclusive; T cruzi growth-3: 8; 3T3 cytotox: -6; NIH3T3 tox 2: 101*

What do the screens show for `C[C@@H]1CN([C@@H](C)CO)C(=O)Cc2cc(NC(=O)Nc3ccccc3)ccc2O[C@@H]1CN(C)Cc1ccc2c(c1)OCO2`?
T cruzi growth-1: 83; IDH1 mut inh: 0; Pf Dd2 growth: -16; GASC1 inh: 4

What do the screens show for `C[C@@H]1CN([C@H](C)CO)C(=O)c2cc(NC(=O)Nc3ccc4c(c3)OCO4)ccc2O[C@@H](C)CCCCO[C@H]1CN(C)S(=O)(=O)c1ccc(F)cc1`?
T cruzi growth-1: 74; Pf Dd2 growth: -71; GASC1 inh: 1

How did C[C@@H]1CCCCO[C@H](CN(C)C(=O)C2CCCCC2)[C@H](C)CN([C@H](C)CO)C(=O)c2cc(NC(=O)Nc3cccc4ccccc34)ccc2O1 do in these assays?
T cruzi growth-1: 117*; Pf Dd2 growth: -90*; GASC1 inh: -1; T cruzi growth-2: 105*; T cruzi growth-3: 113*; 3T3 cytotox: -28; NIH3T3 tox 2: -18

How did C[C@@H]1CN([C@H](C)CO)C(=O)c2cc(NC(=O)Nc3ccc(C(F)(F)F)cc3)ccc2O[C@H]1CN(C)Cc1ccc(-c2ccccc2)cc1 do in these assays?
T cruzi growth-1: 123*; IDH1 mut inh: 0; Pf Dd2 growth: -10; GASC1 inh: -1; T cruzi growth-2: 89; T cruzi growth-3: inconclusive; 3T3 cytotox: 84*; NIH3T3 tox 2: 102*
